Measured values taken from PubChem BioAssay.
Inconclusive results are not listed.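 How the source made its calls, unless noted: active means viability at or below 27.92% in each of two runs, the all-compound median minus 4 SD; inconclusive means no clear call, values can overlap the other calls; inactive means the rest.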

How the values were obtained:
[1] = OD615 S. cerevisiae growth inhibition, permissive medium, pilot counter-assay, permissive growth control for S. cerevisiae lifespan shortening project (AID 705;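 active means growth inhibition above 25% in both replicates, a cutoff set 3 SD above the mean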); details: OD615, 24 h, at 10 µM, hits give high values
In short: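 System: S. cerevisiae with engineered DeaD lifespan system. Medium: SC raffinose/galactose permissive medium. Doses: single compound dose of 10 µM, 0.25% DMSO final. Schedule: 24 h exposure, 30 °C. Measured by: OD615 turbidity read. Read-out: growth inhibition.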

[2] = Restrictive medium S. cerevisiae growth inhibition, OD615, pilot screen of yeast lifespan reduction project, restrictive growth control (AID 706;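 active means growth inhibition above a set limit, 3 SD over mean compound inhibition, in both replicates, cut at about 43% in these data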;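 further: modified DeaD lifespan yeast strain shifted to restrictive glucose medium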); details: OD615, 48 h, at 10 µM, hits give high values
In short: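 Assay system – genetically modified Saccharomyces cerevisiae, DeaD replicative lifespan assay strain · Medium – CSMM-D glucose medium · Doses – 10 µM compound, 0.25% DMSO · Times – 4 h pre-incubation, 48 h exposure at 30 °C · Signal – optical density at 615 nm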

[3] = viability gain of MRP-1-high H69AR cells under doxorubicin, pilot screen, MRP-1 activator project, CellTiter-Glo, duplicate (AID 807;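 active means viability increase at or above a cutoff of the median across tested compounds plus 3 SD, cut at about 8.5% in these data, passing the limit was not always enough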;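 further: compound pretreatment 18-22 h then 72 h combined with doxorubicin; 0% = doxorubicin alone and 100% = vehicle without doxorubicin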); details: H69AR viability with doxorubicin, CellTiter-Glo luminescence; at 10 µM; hits give high values
[4] = growth suppression of beta-catenin knockout HCT116, pilot screen, human colon tumor cells (AID 823;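 active means cell viability at or below a set limit in both duplicate runs, the limit being the all-compound median minus 4 SD, cut at about 23% in these data, passing the limit was not always enough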;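 further: 0% = wells killed by 20 µM Hyamine and 100% = untreated DMSO cell wells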); details: CellTiter-Glo, 60 h, at 10 µM, hits give low values
[5] = growth suppression of PTEN-deleted HCT116, pilot screen, cell-based, HCT116 clonal line, CellTiter-Glo (AID 824); details: 60 h, at 10 µM, hits give low values;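 further: 0% = 20 µM Hyamine control and 100% = vehicle cell control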
[6] = inhibitors of the yeast RAM network, pilot screen, dse1pr::URA3 reporter, 5-FOA selection (AID 869;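 active means inhibition over a set limit, the all-compound mean plus 3 SD, in both replicate runs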;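 further: 0% = DMSO wells with no growth and 100% = 10 µM 1-NA-PP1 with full growth; RAM network block rescues cells from 5-FOA so hits raise OD615 growth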); details: S. cerevisiae dse1pr::URA3 5-FOA growth, OD615, 2 d; at 10 µM; hits give high values; strain carries analog-sensitive mutant Cbk1 kinase
[7] = RAM signaling pathway blockade in yeast – S. cerevisiae, Pdr1DBD-CYC8 efflux-inhibited sensitized strain, primary screen (AID 1298;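 active means RAM network inhibition above 8.4% in each of two replicates, 3 SD over the compound average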;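 further: 0% = DMSO untreated cells without growth and 100% = 10 µM 1-NA-PP1 full growth; higher means more yeast growth rescued from 5-FOA killing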); details: S. cerevisiae cbk1-as DSE1-URA3 strain, 5-FOA growth OD615, 2 d; at 50 µM; hits give high values

CSc1nnc(Cn2c(=O)sc3ccccc32)n1-c1ccccc1C
inactive: growth inhibition [1] -14.4% | growth inhibition [2] -4% | viability increase [3] -2.05% | viability [4] 97.2% | viability [5] 96.7% | inhibition [6] 1.73% | RAM network inhibition [7] 2.76%

O=C(O)C1C2C=CC3(CN(C/C=C/c4ccccc4)C(=O)C13)O2 (stereo not drawn)
inactive: growth inhibition [1] -17.1% | growth inhibition [2] -3.43% | viability increase [3] -2.86% | viability [4] 94% | viability [5] 100% | inhibition [6] 1.28% | RAM network inhibition [7] 3.71%

COC(=O)Cn1c(CN2CCc3ccccc3C2)nc2c1c(=O)n(C)c(=O)n2C
inactive: growth inhibition [1] -4.78% | growth inhibition [2] 0.56% | viability increase [3] -1.18% | viability [4] 95.6% | viability [5] 96.2% | inhibition [6] 1.31% | RAM network inhibition [7] 8.74%

Cc1cc(N2C(=O)CC(Cc3ccccc3)C2=O)no1 (stereo not drawn)
inactive: growth inhibition [1] -6.49% | growth inhibition [2] -11.5% | viability increase [3] 1.08% | viability [4] 103% | viability [5] 103% | inhibition [6] 1.55% | RAM network inhibition [7] 2.8%

CCN(CC)CCCNC(=O)c1cc2c(=O)n(C)c3ccccc3c2n1C
inactive: growth inhibition [1] -6.05% | growth inhibition [2] -3.57% | viability increase [3] -6.34% | viability [4] 55.8% | viability [5] 58.4% | inhibition [6] -0.125% | RAM network inhibition [7] 2.21%

Cc1ccc2nc(-c3ccccc3)cc(C(=O)O)c2c1
inactive: growth inhibition [1] -9.89% | growth inhibition [2] 8.96% | viability increase [3] -2.12% | viability [4] 95.3% | viability [5] 87.8% | inhibition [6] 1.46% | RAM network inhibition [7] 3.9%

Cc1ccccc1-n1nc2c(c1NC(=O)c1cccc(F)c1)CS(=O)C2 (stereo not drawn)
inactive: growth inhibition [1] -8.75% | growth inhibition [2] 5.54% | viability increase [3] 0.96% | viability [4] 98.8% | viability [5] 98.5% | inhibition [6] 0.835% | RAM network inhibition [7] 7.75%

COc1ccc(C2C(C(=O)NCc3cccnc3)c3ccccc3C(=O)N2C)cc1OC (stereo not drawn)
inactive: growth inhibition [1] -16.2% | growth inhibition [2] -13.9% | viability increase [3] -0.88% | viability [4] 101% | viability [5] 96.6% | inhibition [6] 1.71% | RAM network inhibition [7] -0.99%

CN(C)C(=O)Nc1cnc2ccccc2c1
inactive: growth inhibition [1] 0.64% | growth inhibition [2] -11.9% | viability increase [3] -0.11% | viability [4] 104% | viability [5] 99.3% | inhibition [6] 1.16% | RAM network inhibition [7] 1.97%

CCCCCCn1c(SCCOC)nc2c1c(=O)[nH]c(=O)n2C
inactive: growth inhibition [1] -2.79% | growth inhibition [2] -3.65% | viability increase [3] -0.71% | viability [4] 90.2% | viability [5] 85% | inhibition [6] 1.88% | RAM network inhibition [7] 9.09%

Cc1ccc(NC(=O)CNS(=O)(=O)c2cccs2)cc1F
inactive: growth inhibition [1] -5.56% | growth inhibition [2] -17.9% | viability increase [3] 1.44% | viability [4] 100% | viability [5] 97.7% | inhibition [6] 0.01% | RAM network inhibition [7] -0.53%

O=C(Cn1c(-c2cncs2)nc2ccccc21)NCCc1ccccc1
inactive: growth inhibition [1] -6.77% | growth inhibition [2] -8.58% | viability increase [3] -2.77% | viability [4] 99.6% | viability [5] 92.7% | inhibition [6] 1.25% | RAM network inhibition [7] 4.43%

CC(C)OCCCNC(=O)c1ccc2c(c1)ncn2C1CCCC1
inactive: growth inhibition [1] -12.5% | growth inhibition [2] -6.74% | viability increase [3] -2.69% | viability [4] 102% | viability [5] 97.5% | inhibition [6] 1.38% | RAM network inhibition [7] 1.62%

COc1ccc(C2N(c3ccc(OC)cc3)C(=O)C3CCCN32)cc1 (stereo not drawn)
inactive: growth inhibition [1] -3.41% | growth inhibition [2] 2.04% | viability increase [3] -1.64% | viability [4] 106% | viability [5] 102% | inhibition [6] 0.67% | RAM network inhibition [7] -0.16%

COc1ccc(OC)c2sc(NC(=O)c3ccc(S(=O)(=O)N(C)C)cc3)nc12
inactive: growth inhibition [1] -19.3% | growth inhibition [2] -17.2% | viability increase [3] -5.45% | viability [4] 72.9% | viability [5] 68.9% | inhibition [6] 3.56% | RAM network inhibition [7] 6.48%

O=C(O)C1C(c2ccccc2)C(C(=O)OCc2ccco2)C1c1ccccc1 (stereo not drawn)
inactive: growth inhibition [1] -15.4% | growth inhibition [2] -14.6% | viability increase [3] -3.32% | viability [4] 89.5% | viability [5] 88.3% | inhibition [6] 0.645% | RAM network inhibition [7] 6.05%

CCC(=O)N1c2ccccc2NC2=C(C(=O)CC(c3ccco3)C2)C1c1ccco1 (stereo not drawn)
inactive: growth inhibition [1] -7.69% | growth inhibition [2] 7.1% | viability increase [3] -1.65% | viability [4] 92.4% | viability [5] 92.4% | inhibition [6] 0.915% | RAM network inhibition [7] -0.58%

COc1cccc(C2CC(c3cccc(Br)c3)n3nc(N)nc3N2)c1 (stereo not drawn)
inactive: growth inhibition [1] 2.54% | growth inhibition [2] 4.69% | viability increase [3] -0.49% | viability [4] 96.7% | viability [5] 90.3% | inhibition [6] 0.475% | RAM network inhibition [7] 5.95%

NC(=O)c1ccc(N2CCCCC2)c(N2C(=O)C3C4C=CC(C4)C3C2=O)c1 (stereo not drawn)
inactive: growth inhibition [1] 0.39% | growth inhibition [2] -4.49% | viability increase [3] -2.98% | viability [4] 101% | viability [5] 92.6% | inhibition [6] 0.92% | RAM network inhibition [7] 3.75%

CCN1C(=O)c2ccccc2S(=O)c2ccc(C(=O)NCc3ccccn3)cc21 (stereo not drawn)
inactive: growth inhibition [1] -1.77% | growth inhibition [2] -3.51% | viability increase [3] -0.87% | viability [4] 105% | viability [5] 95.7% | inhibition [6] 1.95% | RAM network inhibition [7] -2.39%

CCOc1ccc(C2CC(c3cccc(C)c3)n3nc(N)nc3N2)cc1 (stereo not drawn)
inactive: growth inhibition [1] 2.79% | growth inhibition [2] 11.8% | viability increase [3] -0.49% | viability [4] 91.7% | viability [5] 83.2% | inhibition [6] 1.02% | RAM network inhibition [7] 2.03%

CC(C)CCOc1cccc(C2c3c(oc4ccccc4c3=O)C(=O)N2CCCN2CCOCC2)c1 (stereo not drawn)
inactive: growth inhibition [1] -3.75% | growth inhibition [2] -23.9% | viability increase [3] -4.89% | viability [4] 87.9% | viability [5] 84.2% | inhibition [6] 0.82% | RAM network inhibition [7] 6.7%

CCOC(=O)N1CCN(c2nc(C)cc(C(F)(F)F)n2)CC1
inactive: growth inhibition [1] 1.86% | growth inhibition [2] -23.3% | viability increase [3] 2.84% | viability [4] 102% | viability [5] 96.5% | inhibition [6] 2.92% | RAM network inhibition [7] 2.23%

COc1ccc(N2CCN(C(=O)c3ccc4nc(N5CCCCC5)sc4c3)CC2)cc1
inactive: growth inhibition [1] 9.87% | growth inhibition [2] 6.32% | viability increase [3] 0.49% | viability [4] 101% | viability [5] 87% | inhibition [6] 2.52% | RAM network inhibition [7] 6.15%
